High-throughput results as filed in PubChem.
Only some compounds are listed: those with a hit (about 3% of all), similar ones and a draw of the others.
Wnt act: Wnt/beta-catenin pathway activators, primary screen, cell-based, plate reader, single point; Wnt/beta-catenin reporter cell assay, activator; AID 743398, 2014; activation, % at 9.35 µM; 1.2% of 300,000 active; in the data active means activation above about 30%, passing the limit was not always enough; inconclusive means no clear call, values can overlap the other calls;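 further: 0% = neutral control wells and 100% = positive control wells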
Xi reactivation: activators of inactive X chromosome reactivation, primary screen, imaging, XiGFP fibroblasts, GFP high-content imaging, set 2; XiGFP mouse fibroblasts, % GFP-positive cells imaging, 3 d; cells co-treated with 5-aza-dC sensitizer; scaled so ellipticine positive control = 100%; activation, % at 7.58 µM; 0.055% of 360,000 active;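 active means mean normalized replicate activation at least 10% and every replicate at or above 10%; inconclusive means only one of the two criteria met; inactive means mean below 10% and not all replicates reach 10%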;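 further: 0% = median of on-plate neutral control wells and 100% = ellipticine 6 µM median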
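System: 68-5-11 XiGFP fibroblast line | Buffer or medium: DMEM containing 5-aza-dC | Compound: Single point | Times: Compounds 3 days, fix/stain 15 min at room temperature | Benchmarks: Positive control ellipticine, 6 µM final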
esBAF inh: Bmi1 luciferase reporter increase in mESCs, primary screen, esBAF inhibitor project, mouse ES cells, Bmi1 luciferase knock-in, single point | 24 h; 100% = twice the neutral-well signal | reporter increase, % at 12.5 µM | 2% of 350,000 active | AID 602393, 2012; in the data active means activation above about 40%; inconclusive means no clear call, values can overlap the other calls;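 further: 0% = median of the plate's neutral control wells and 100% = double that signal; a rise in the Bmi1 reporter signal indicates esBAF inhibition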
CASP6 VEID inh: human caspase-6 inhibitors, primary screen, biochemical, VEID-R110 fluorescence, single point, set 2 | purified caspase-6, Z-VEID-R110 cleavage fluorescence | AID 686996, 2013 | P55212 | 0.53% of 350,000 active | inhibition, % at 12.5 µM;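 active means mean inhibition across replicates at least about 35%, with every replicate also reaching that limit, limit read from the data; inconclusive means only one of the two criteria met; inactive means neither criterion met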;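 further: 0% = median of neutral control wells and 100% = no fluorescence left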
MITF act: activators of MITF-driven TRPM1 promoter reporter, primary screen, cell-based, SK-MEL-5, luciferase, single point. SK-MEL-5 TRPM1-promoter luciferase, 24 h; % of positive control, neutral wells = 0. activation, % at 12.5 µM. 0.75% of 300,000 active;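 active means mean activation of at least 80% with every replicate also reaching 80%; inconclusive means mean reaches 80% but some replicate falls short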;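 further: 0% = neutral control wells and 100% = parthenolide positive control wells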
NSD2 HMT inh: NSD2 histone methyltransferase inhibitors, primary screen, biochemical, AlphaScreen, single concentration, set 2; 0.54% of 310,000 active; Histone-lysine N-methyltransferase NSD2 (Homo sapiens), O96028; NSD2 peptide methylation, 120 min; inhibition, % at 12.5 µM; in the data active means inhibition above about 50%
Target sequence (O96028 whole entry, looked up): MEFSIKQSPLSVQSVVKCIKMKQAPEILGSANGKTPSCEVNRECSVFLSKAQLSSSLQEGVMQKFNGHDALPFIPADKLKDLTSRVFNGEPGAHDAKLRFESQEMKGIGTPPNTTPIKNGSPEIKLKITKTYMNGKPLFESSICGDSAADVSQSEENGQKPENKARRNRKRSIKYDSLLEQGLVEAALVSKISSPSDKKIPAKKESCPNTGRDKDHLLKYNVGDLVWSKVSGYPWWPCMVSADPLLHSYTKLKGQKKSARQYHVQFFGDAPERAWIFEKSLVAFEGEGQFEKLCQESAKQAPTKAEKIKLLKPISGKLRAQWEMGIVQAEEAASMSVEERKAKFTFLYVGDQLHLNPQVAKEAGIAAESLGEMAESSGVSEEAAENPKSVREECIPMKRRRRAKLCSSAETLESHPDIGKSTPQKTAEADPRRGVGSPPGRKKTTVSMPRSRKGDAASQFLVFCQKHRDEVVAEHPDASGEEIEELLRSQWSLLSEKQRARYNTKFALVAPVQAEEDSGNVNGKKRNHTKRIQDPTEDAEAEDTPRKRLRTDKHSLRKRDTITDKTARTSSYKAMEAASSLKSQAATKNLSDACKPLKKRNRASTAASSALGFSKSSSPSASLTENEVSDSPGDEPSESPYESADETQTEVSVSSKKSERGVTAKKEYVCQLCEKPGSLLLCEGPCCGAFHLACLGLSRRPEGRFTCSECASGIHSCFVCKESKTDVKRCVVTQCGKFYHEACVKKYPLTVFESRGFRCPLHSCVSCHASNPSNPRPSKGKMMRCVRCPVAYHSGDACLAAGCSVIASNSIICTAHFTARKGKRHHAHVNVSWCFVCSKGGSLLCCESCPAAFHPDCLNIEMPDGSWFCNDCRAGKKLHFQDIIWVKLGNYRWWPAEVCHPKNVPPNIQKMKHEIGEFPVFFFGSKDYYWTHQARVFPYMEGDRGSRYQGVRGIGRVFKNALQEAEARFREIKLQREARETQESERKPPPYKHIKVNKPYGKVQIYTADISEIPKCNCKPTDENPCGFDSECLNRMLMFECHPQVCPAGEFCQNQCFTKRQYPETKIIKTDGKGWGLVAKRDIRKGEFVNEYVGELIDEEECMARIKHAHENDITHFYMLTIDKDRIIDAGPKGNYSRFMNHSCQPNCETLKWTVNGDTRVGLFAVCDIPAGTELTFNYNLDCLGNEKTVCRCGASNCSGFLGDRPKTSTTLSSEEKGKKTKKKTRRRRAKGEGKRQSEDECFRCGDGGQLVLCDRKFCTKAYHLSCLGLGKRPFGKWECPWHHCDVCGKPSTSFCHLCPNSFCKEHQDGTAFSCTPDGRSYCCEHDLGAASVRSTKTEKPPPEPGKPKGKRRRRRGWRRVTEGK
Starred values were filed as active, the others as inactive.

`COc1ccc(CN(C)C[C@H]2Oc3ccc(NS(=O)(=O)c4c(C)noc4C)cc3C(=O)N([C@H](C)CO)C[C@H]2C)cc1` gave Xi reactivation 0, esBAF inh 3 and CASP6 VEID inh -5.
Screening CCOC(=O)C(=Cc1ccc(-c2ccsc2C(=O)OC)o1)C(=O)OCC returned Wnt act 0, esBAF inh 8 and NSD2 HMT inh 1.
COCCN(C(=O)COC(=O)/C=C/c1ccco1)c1c(N)n(Cc2ccccc2)c(=O)[nH]c1=O was read as Wnt act 0, Xi reactivation 0, CASP6 VEID inh 43*, MITF act 0 and NSD2 HMT inh 3.
For Cc1cc(C)n(-c2nc(-c3cccc(Cl)c3)cs2)n1 the results were Wnt act -2, esBAF inh 49* and NSD2 HMT inh -3.
For O=C1O[C@@H](c2ccccc2)[C@@H](c2ccccc2)N2[C@@H](c3ccccc3OCCO)[C@]3(C(=O)Nc4ccccc43)[C@@H](C(=O)O)[C@H]12 the results were CASP6 VEID inh 36*.
CCOc1ccc(/C=C2\CCc3ccccc3C2=O)cc1 was read as Wnt act 10, Xi reactivation 0, esBAF inh 35, CASP6 VEID inh 2, MITF act 95* and NSD2 HMT inh -2.
N/C(=N\OC(=O)Cc1cccs1)c1cccc([N+](=O)[O-])c1 was read as Wnt act 5, Xi reactivation 0, esBAF inh 34 and MITF act 20.
`O=C(c1ccccc1)c1cc2cc(Cl)ccc2[nH]1` gave Wnt act 18, Xi reactivation 0, esBAF inh 34, CASP6 VEID inh -3, MITF act 62 and NSD2 HMT inh 1.
Screening Cn1cc(SCC(=O)Nc2nccs2)c2ccccc21 returned Wnt act 26, Xi reactivation 0, esBAF inh 68* and CASP6 VEID inh -2.
Screening Cc1cc(C(=O)CSc2ncccn2)c(C)n1-c1cccc(F)c1 returned Wnt act 82*, Xi reactivation 0, MITF act 34 and NSD2 HMT inh 1.
Screening COc1ccc(Oc2ncnc3sccc23)cc1 returned Wnt act 9, Xi reactivation 0, esBAF inh 45*, CASP6 VEID inh 1, MITF act 88* and NSD2 HMT inh -6.
Screening c1ccc(-c2nnc(SCCC3OCCCO3)o2)cc1 returned Wnt act 48*, MITF act 11 and NSD2 HMT inh 0.
Screening Cn1c(N)c(C(=O)Nc2ccc3ccccc3c2)sc1=S returned esBAF inh 39, MITF act 107* and NSD2 HMT inh 0.
For COc1ccccc1/C=N/n1c(N)c(S(=O)(=O)c2cccs2)c2nc3ccccc3nc21 the results were esBAF inh 41* and NSD2 HMT inh -1.
For Cc1ccc(S(=O)(=O)N(CC(=O)Nc2ccccc2C(=O)O)c2ccccc2C)cc1 the results were Wnt act -2, Xi reactivation 0, esBAF inh 3, CASP6 VEID inh 2, MITF act -3 and NSD2 HMT inh -7.
`CC(c1nccs1)N(C)C(=O)CCc1nnc(-c2ccc(-c3ccccc3)cc2)o1` (centres undefined) gave Wnt act 8, Xi reactivation 0, CASP6 VEID inh 4, MITF act -3 and NSD2 HMT inh 19.
`CC(C)OC(=O)c1cc2ccccc2[nH]1` gave Wnt act 9, esBAF inh 66*, MITF act 49 and NSD2 HMT inh 0.
For Clc1ccc(/C=C/c2ncc3ccccn23)cc1 the results were Wnt act 41*, Xi reactivation 0, CASP6 VEID inh -1, MITF act 34 and NSD2 HMT inh -11.
Screening Cc1ccc2cc(F)ccc2n1 returned Wnt act -1, Xi reactivation 0, CASP6 VEID inh -3 and NSD2 HMT inh -5.
Cn1ccc(C(=O)NC(=S)Nc2ccc([N+](=O)[O-])cc2O)n1 was read as Wnt act 27, Xi reactivation 0, esBAF inh 69*, CASP6 VEID inh 7, MITF act 69 and NSD2 HMT inh 2.
`COc1ccc2c3c([nH]c2c1)[C@H](CO)N(Cc1ccccc1OC)CC31CN(S(C)(=O)=O)C1` gave Xi reactivation 0.
Screening CC(=O)N(C)C[C@H]1Oc2ccc(N(C)C)cc2C(=O)N(C)C[C@H]1C returned Xi reactivation 0.
COc1ccc(C(=O)Nc2ccccc2NC(=O)c2ccc(OC)c(OC)c2)cc1OC was read as NSD2 HMT inh 0.
For NC(=O)CSc1nnc(NC(=O)C23CC4CC(CC(C4)C2)C3)s1 the results were MITF act 42 and NSD2 HMT inh -4.
CC(C)CC1NC(=O)N(CC(=O)c2ccc3c(c2)OCCO3)C1=O (centres undefined) was read as Wnt act 33*, esBAF inh 29 and NSD2 HMT inh -2.
`Cc1ccc(-c2[nH]n3c(=O)c4c(nc3c2C)CCCC4)cc1` gave esBAF inh 53*, CASP6 VEID inh 1 and NSD2 HMT inh 6.
O=C(O)Cn1cnc2ccccc2c1=O was read as esBAF inh -8, CASP6 VEID inh -1, MITF act -3 and NSD2 HMT inh 3.
`Cc1ccc(-c2cc(C(=O)N/N=C/c3ccoc3)c3ccccc3n2)cc1` gave Wnt act 1, Xi reactivation 0, esBAF inh 8, CASP6 VEID inh 0, MITF act 5 and NSD2 HMT inh 0.
`Cc1cc(NCCN2CCOCC2)c2ccc3ccccc3c2n1` gave Wnt act 57*, Xi reactivation 0, CASP6 VEID inh -7, MITF act 20 and NSD2 HMT inh 4.
For CN(C)c1ccc(-c2csc(C(C)(O)c3cccc(F)c3)n2)cc1 (centres undefined) the results were Wnt act -5, Xi reactivation 0, esBAF inh 45*, CASP6 VEID inh 1 and NSD2 HMT inh 5.
`CSC1=N/C(=C\c2ccc(Cl)cc2)C(=O)N1N(C)C` gave Wnt act 3, Xi reactivation 0, CASP6 VEID inh 0 and NSD2 HMT inh 0.
